# Measured values from ChEMBL document CHEMBL1149055, “Spiroquinazoline, a novel substance P inhibitor with a new carbon skeleton, isolated from Aspergillus flavipes” (J Nat Prod, 1994).
# Calls of active or inactive are those of the source. The calls are words filed in the database; no cut-off is given here.
# Target: T1, Substance-P receptor (Homo sapiens, UniProt P25103)
# Experiment: Displacement of [3H]substance P from NK1 receptor in human astrocytoma cells
# Format: cell-based
# Procedure, shortened: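 Whole human astrocytoma cells; inhibition of [³H]-SP binding reported as a Ki in μM.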
# T1 sequence (P25103 whole entry): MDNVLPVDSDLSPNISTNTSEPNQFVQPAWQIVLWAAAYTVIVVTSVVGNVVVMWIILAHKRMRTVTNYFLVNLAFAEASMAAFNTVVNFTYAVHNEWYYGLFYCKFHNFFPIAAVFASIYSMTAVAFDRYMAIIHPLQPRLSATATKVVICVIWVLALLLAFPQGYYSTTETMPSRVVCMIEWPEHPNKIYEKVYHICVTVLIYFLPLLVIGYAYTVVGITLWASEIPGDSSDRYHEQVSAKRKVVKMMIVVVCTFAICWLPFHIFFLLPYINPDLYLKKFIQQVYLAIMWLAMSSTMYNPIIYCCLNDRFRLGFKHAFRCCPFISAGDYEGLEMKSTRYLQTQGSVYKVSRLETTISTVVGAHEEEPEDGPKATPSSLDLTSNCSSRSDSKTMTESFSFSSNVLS
row,Structure (SMILES),Ki [µM]
1,C=CC(C)(C)[C@@]12C[C@H]3C(=O)Nc4ccccc4C(=O)N3[C@@H]1N(C(C)=O)c1ccccc12 [ACYL ASZONALENIN],170
2,C[C@@]12NC(=O)[C@@H](C[C@@]13c1ccccc1N1C(=O)CN[C@@H]13)n1c2nc2ccccc2c1=O [SPIROQUINAZOLINE],95

# Target: T1, Substance-P receptor
# Experiment: Displacement of [3H]substance P from NK1 receptor in human astrocytoma cells at 200 uM
# Format: cell-based
row,Activity,Structure (SMILES)
1,inactive,CC(C)[C@@H]1NC(=O)[C@H]2CCCN2C1=O
2,inactive,CC(C)C[C@@H]1NC(=O)[C@@H]2CCCN2C1=O
3,inactive,O=C1N[C@@H](Cc2ccccc2)C(=O)N2CCC[C@H]12
4,inactive,CC(C)[C@@H]1NC(=O)[C@@H]2CCCN2C1=O

# The remaining lines, values behind:
row,Structure (SMILES),Activity
1,O=C(N[C@H](CO)Cc1ccccc1)c1ccccc1,inactive
2,O=C1N[C@@H](Cc2c[nH]c3ccccc23)C(=O)Nc2ccccc21,inactive
3,O=C1N[C@@H](Cc2ccc(O)cc2)C(=O)N2CCC[C@@H]12,inactive
4,C[C@H]1N[C@H]2N(C1=O)c1ccccc1[C@@]21C[C@@H]2C(=O)N[C@](C)(O1)c1nc3ccccc3c(=O)n12,inactive
5,O=C1N[C@@H](Cc2ccc(O)cc2)C(=O)N2CCC[C@H]12,inactive
6,O=C1N[C@@H](Cc2ccccc2)C(=O)N2CCC[C@@H]12,inactive
